The list is not random: actives were taken first. Their share in the collection is about 3.4%.
MEKK2 mut-MEK5 = signal of MEK5 binding to mutant human MEKK2 PB1 domain. bead flow cytometry, Alexa488-MEK5 binding to MEKK2 mutant. percent response, % at 10 µM. AID 1530. hit rate 0.35% among 290,000; in the data active = percent response above about 24%, passing the limit was not always enough
VIM-2 inh = inhibitors of Pseudomonas aeruginosa VIM-2 metallo-beta-lactamase; purified VIM-2, nitrocefin hydrolysis, epi-absorbance fluorescence; inhibition, % at 5.6 µM; hit rate 0.89% among 290,000;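 active = inhibition above the mean of all tested compounds plus 3 SD, cutoff set per screening run, cut at about 7.5% in these data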;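 also: red hydrolysis product quenches plate fluorescence so inhibitors raise well fluorescence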
MEKK2 WT-MEK5 = raises or lowers MEK5 binding to wildtype human MEKK2 PB1 domain | Q9Y2U5 | bead flow cytometry, Alexa488-MEK5 binding to MEKK2 WT; actives lie on both sides | binding response (% of control), % at 10 µM | hit rate 1.1% among 290,000 | AID 1531; in the data active = binding response below about 67% or above about 130%
IMP-1 inhibitor = blocks Pseudomonas aeruginosa IMP-1 metallo-beta-lactamase; hit rate 0.45% among 290,000; purified IMP-1, nitrocefin hydrolysis, epi-absorbance fluorescence; inhibition, % at 5.6 µM; AID 1556;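 active = inhibition above the mean plus 3 SD of all compounds in the same screening run, cut at about 4.5% in these data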
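Material – recombinant IMP-1 enzyme, purified · Amount – IMP-1 0.2 nM before substrate addition · Medium – HEPES buffer pH 7.1 with ZnSO4 and Brij 35 · Timing – 25 °C, 15 min preincubation, 25 min reaction · Measured by – plate fluorescence quenching by hydrolysis product, ex 480/em 530 nm · Read-out – percent enzyme inhibition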
MEKK3 PB1 HTS = raises or lowers MEK5 binding to the human MEKK3 PB1 domain | AID 1529 | hit rate 1.4% among 290,000 | Q99759 | bead-based flow cytometry, Alexa488-MEK5 binding to MEKK3; actives lie on both sides; 0 = blocked by unlabeled MEK5, 100 = vehicle | binding response (% of control), % at 10 µM;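 active = binding response more than 3 SD above or below the average of its plate-row segment, actives on both sides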;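 also: Alexa488 bead fluorescence after subtracting the streptavidin-only scavenger bead signal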
MEKK2wt confirm = raises or lowers MEK5 binding to wildtype human MEKK2, retest. shares compounds with MEKK3 PB1 HTS. bead flow cytometry, Alexa488-MEK5 binding to MEKK2 WT; actives lie on both sides. binding response (% of control), % at 10 µM. hit rate 2.4% among 5,900; in the data active = binding response below about 16% or above about 210%; inactive = in between
MEKK2mut-MEK5 = signal of MEK5 binding to mutant human MEKK2, retest. shares compounds with MEKK3 PB1 HTS. bead flow cytometry, Alexa488-MEK5 binding to MEKK2 mutant. percent response, % at 10 µM. hit rate 2% among 5,900. AID 1893; in the data active = percent response mostly above about 71%, no sharp cut-off; inactive = mostly below about 38%;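 also: higher means compound restores mutant binding toward wildtype level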
MEKK3 confirm = confirmation of inhibitors of MEK5 binding to human MEKK3. shares compounds with MEKK3 PB1 HTS. bead flow cytometry, Alexa488-MEK5 binding to MEKK3; stronger effect = lower value. binding response (% of control), % at 10 µM. hit rate 1.8% among 5,900. AID 1894;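 active = binding response below 72% of control, or above a set upper limit, though filed actives all read lower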
Numbers stand for hits; n = inactive; x = no result given; [ ] = remark or other dose.

SMILES	MEKK2 mut-MEK5	VIM-2 inh	MEKK2 WT-MEK5	IMP-1 inhibitor	MEKK3 PB1 HTS	MEKK2wt confirm	MEKK2mut-MEK5	MEKK3 confirm
CN(CC(=O)N1CCN(c2ccccn2)CC1)S(=O)(=O)c1ccc2ccccc2c1	n	n	n	n	n	x	x	x
CCOc1ccccc1NC(=S)N1C2CCC1CC(NC(=O)NC13CC4CC(CC(C4)C1)C3)C2 (configuration not stated)	n	n	n	n	72[inhibitor]	n	n	n
CC1=Nc2ccccc2/C1=C\c1nc(-c2ccc(F)cc2)oc1O	n	n	7.0	n	9.0[inhibitor]	n	n	n
Cc1cccc(C)c1NC(=O)C1(N(Cc2ccco2)C(=O)Cn2nnnc2N)CCCCC1	n	n	n	n	n	x	x	x
O=C(C[n+]1cc(-c2ccc(Cl)c(Cl)c2)n2c1CCC2)OCc1ccccc1	n	n	n	n	155	n	n	n
CCN(CCn1cccn1)C(=O)CCc1nnc(CCc2ccccc2OC)o1	n	n	n	n	n	x	x	x
Cc1cccc(C)c1NC(=O)C1(N(Cc2ccco2)C(=O)CC2NC(=O)NC2=O)CCCC1 (configuration not stated)	n	n	3.0[inhibitor]	n	3.0[inhibitor]	n	n	n
CCOC(=O)C1=C(C)OC(N)=C(C#N)C1C1CCCCC1 (configuration not stated)	n	n	n	n	n	x	x	x
CCS(=O)(=O)N1CCN(c2ccc(S(=O)(=O)N3CCOCC3)cc2)CC1	n	n	n	n	48[inhibitor]	n	n	n
COc1ccc(CNCC(O)(c2ccc(F)cc2)c2ccc(F)cc2)cc1OC	n	n	n	n	n	x	x	x
CC(Sc1nc2ccccc2o1)C(=O)O (configuration not stated)	n	n	-39[inhibitor]	n	-3.0[inhibitor]	n	n	n
COc1ccc(NC(=O)C2CCN(c3nc(C)cc(C)n3)CC2)cc1	n	n	2.0[inhibitor]	n	2.0[inhibitor]	n	n	n
CCc1nnc(NC(=O)C2CC(=O)N(Cc3ccco3)C2)s1 (configuration not stated)	n	n	n	n	122	n	n	n
COc1ccc(-n2cc(CNCCc3ncc(C)[nH]3)c(-c3ccccc3Cl)n2)cc1	n	n	153	n	n	n	n	n
Cc1ccc(NS(=O)(=O)c2cccc(C(=O)NNC(=O)NC3CCCCC3)c2)c(C)c1	n	n	n	n	n	x	x	x
CC(C)C(=O)c1ccc(O)c(O)c1	n	n	n	n	70.0[inhibitor]	n	n	n
N#Cc1c(N)sc(=S)c2c1CCCC2	n	n	66[inhibitor]	n	n	n	n	n
CCCc1nnc(NC(=O)C2CCCO2)s1 (configuration not stated)	n	n	n	n	n	x	x	x
Cc1ccc2nc(N(CCCN(C)C)C(=O)CCc3ccccc3)sc2c1	n	n	n	n	139.0	n	n	n
COC(=O)[C@H](CCSC)NC(=O)c1cccnc1SC	n	n	n	n	n	x	x	x
CCOC(=O)N/N=C(\C)c1ccc(C)c([N+](=O)[O-])c1	n	n	n	n	132.0	n	n	n
CCCCCCCCn1c2c(c(=N)c3ccccc31)CCC2	n	n	n	n	n	x	x	x
COc1ccc(C(=O)N2c3ccccc3C(=O)OC2c2ccc3c(c2)OCO3)cc1 (configuration not stated)	n	n	n	n	n	x	x	x
CCC(C)[C@H](NC(=O)NCc1cccc(OC)c1)C(=O)O (some centres not stated)	n	n	n	n	n	x	x	x
CC(Sc1nc(-c2ccccc2)cc(C(F)(F)F)n1)C(=O)N1CCC(C(N)=O)CC1 (configuration not stated)	n	n	n	n	75[inhibitor]	n	n	n
Cc1ccc(S(=O)(=O)NC2=NCCCCC2)cc1	n	n	n	n	n	x	x	x
O=C(/C=C/c1ccc2c(c1)OCO2)Nc1nc(-c2ccccc2)cs1	n	n	n	n	n	x	x	x
